From article PMC3031457 (Anti-cancer drugs, 2009)
Where two headings read alike, the source gives them in different places. Marks after values point to notes of the source that are not given here.

Tests used:
MIA PaCa2 [1] = conditions: read-out: IC50 (μM) MIA PaCa2; ref Li et al ([14]); cited from earlier work
Panc-1 [2] = conditions: read-out: IC50 (μM) Panc-1; ref Li et al ([14]); cited from earlier work
AsPC-1 [3] = conditions: read-out: IC50 (μM) AsPC-1; ref Li et al ([14]); cited from earlier work
BxPC-3 [4] = conditions: read-out: IC50 (μM) BxPC-3; ref Li et al ([14]); cited from earlier work
AsPC-1 [5] = test: Cell viability assay; type: cell-based, human; conditions: read-out: IC50 (μM) AsPC-1
Summary of the method: (§1)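 Cells were grown in RPMI-1640 with 10% FBS, pyruvate, HEPES, glutamine and antibiotics at 37°C, 5% CO2, and seeded at 6000 cells/well. After 24 h adherence, half the medium was replaced with serially diluted test compound, 5-fluorouracil, or methanol-containing medium. Exposure lasted 72 h. MTT (5 mg/ml solution) was then added for 3 h at 37°C, formazan dissolved in HCl-acidified isopropanol, and absorbance read at 570 nm.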

Panc-1 [6] = test: Cell viability assay; type: cell-based, human; conditions: read-out: IC50 (μM) Panc-1
Summary of the method: as §1

[7] = tested on: genomic salmon testes DNA; test: DNA intercalation assay; type: binding; conditions: for % DNA intercalation: 25 μg/ml, ethidium bromide displacement; for DNA intercalation (in words): 5 and 25 μg/ml
Summary of the method: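 Genomic salmon testes DNA (0.5 μg) was equilibrated with 1.27 μM ethidium bromide for 30 min at room temperature. Test compound (5 or 25 μg/ml), methanol vehicle, 1 μM doxorubicin (positive control) or 100 μM etoposide (negative control) was added for a further 30 min. Ethidium displacement was read as a fluorescence decrease (ex 340, em 590 nm). Mean of 3 experiments ± standard deviation.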

AsPC-1 cells = test: Cell cycle analysis by flow cytometry; type: cell-based, human; conditions: 48 hours
Summary of the method: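 AsPC-1 cells were trypsinized into 6-well plates and allowed to adhere for 24 h. They were then exposed for 48 h to test compound at 5 or 25 μg/ml, methanol vehicle, medium alone, or 100 nM paclitaxel as positive control. Cells were fixed in ice-cold ethanol (−20°C, 1 h) and stained with propidium iodide plus RNase A (30 min, 37°C) for flow cytometry. Run 3 times.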

BxPC-3 [8] = test: Cell viability assay; type: cell-based, human; conditions: read-out: IC50 (μM) BxPC-3
Summary of the method: as §1

MIA PaCa2 [9] = test: Cell viability assay; type: cell-based, human; conditions: read-out: IC50 (μM) MIA PaCa2
Summary of the method: as §1

[10] = tested on: Panc-1, AsPC-1, BxPC-3, and MIA-PaCa2; test: Cell viability assay; type: cell-based, human; conditions: read-out: IC50 in all pancreatic cell lines
Summary of the method: as §1

Vero = test: Cell viability assay; type: cell-based, African green monkey; conditions: read-out: IC50 (μM) Vero; MTT, 72 hours, n=4 ± SE; normal cell line
Summary of the method: as §1

topoisomerase II = topoisomerase II (Homo sapiens, UniProt P11388); test: Decatenation reaction of kinetoplast DNA; type: biochemical; conditions: for % Inhibition topoisomeraseII / topoisomerase II inhibition (in words): 25 μg/ml; for % Inhibition topoisomeraseII: decatenation of kinetoplast DNA, 30 minutes; for inhibition at 25 µg/mL: read-out: % Inhibition topoisomeraseII
Summary of the method: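 A commercial kit assay was used: 0.2 μg kinetoplast DNA plus 1 U topoisomerase II in ATP/MgCl2/DTT buffer, 20 μl reactions. Test compound was added at 5 or 25 μg/ml (methanol vehicle); 100 μM etoposide in DMSO served as positive control. Reactions ran 30 min at 37°C, were stopped with Sarkosyl loading dye, and resolved on 1% agarose with ethidium bromide. Gel densitometry was used; seven experiments, SEM, Student's t test.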

topoisomerase II, sequence (P11388 whole entry): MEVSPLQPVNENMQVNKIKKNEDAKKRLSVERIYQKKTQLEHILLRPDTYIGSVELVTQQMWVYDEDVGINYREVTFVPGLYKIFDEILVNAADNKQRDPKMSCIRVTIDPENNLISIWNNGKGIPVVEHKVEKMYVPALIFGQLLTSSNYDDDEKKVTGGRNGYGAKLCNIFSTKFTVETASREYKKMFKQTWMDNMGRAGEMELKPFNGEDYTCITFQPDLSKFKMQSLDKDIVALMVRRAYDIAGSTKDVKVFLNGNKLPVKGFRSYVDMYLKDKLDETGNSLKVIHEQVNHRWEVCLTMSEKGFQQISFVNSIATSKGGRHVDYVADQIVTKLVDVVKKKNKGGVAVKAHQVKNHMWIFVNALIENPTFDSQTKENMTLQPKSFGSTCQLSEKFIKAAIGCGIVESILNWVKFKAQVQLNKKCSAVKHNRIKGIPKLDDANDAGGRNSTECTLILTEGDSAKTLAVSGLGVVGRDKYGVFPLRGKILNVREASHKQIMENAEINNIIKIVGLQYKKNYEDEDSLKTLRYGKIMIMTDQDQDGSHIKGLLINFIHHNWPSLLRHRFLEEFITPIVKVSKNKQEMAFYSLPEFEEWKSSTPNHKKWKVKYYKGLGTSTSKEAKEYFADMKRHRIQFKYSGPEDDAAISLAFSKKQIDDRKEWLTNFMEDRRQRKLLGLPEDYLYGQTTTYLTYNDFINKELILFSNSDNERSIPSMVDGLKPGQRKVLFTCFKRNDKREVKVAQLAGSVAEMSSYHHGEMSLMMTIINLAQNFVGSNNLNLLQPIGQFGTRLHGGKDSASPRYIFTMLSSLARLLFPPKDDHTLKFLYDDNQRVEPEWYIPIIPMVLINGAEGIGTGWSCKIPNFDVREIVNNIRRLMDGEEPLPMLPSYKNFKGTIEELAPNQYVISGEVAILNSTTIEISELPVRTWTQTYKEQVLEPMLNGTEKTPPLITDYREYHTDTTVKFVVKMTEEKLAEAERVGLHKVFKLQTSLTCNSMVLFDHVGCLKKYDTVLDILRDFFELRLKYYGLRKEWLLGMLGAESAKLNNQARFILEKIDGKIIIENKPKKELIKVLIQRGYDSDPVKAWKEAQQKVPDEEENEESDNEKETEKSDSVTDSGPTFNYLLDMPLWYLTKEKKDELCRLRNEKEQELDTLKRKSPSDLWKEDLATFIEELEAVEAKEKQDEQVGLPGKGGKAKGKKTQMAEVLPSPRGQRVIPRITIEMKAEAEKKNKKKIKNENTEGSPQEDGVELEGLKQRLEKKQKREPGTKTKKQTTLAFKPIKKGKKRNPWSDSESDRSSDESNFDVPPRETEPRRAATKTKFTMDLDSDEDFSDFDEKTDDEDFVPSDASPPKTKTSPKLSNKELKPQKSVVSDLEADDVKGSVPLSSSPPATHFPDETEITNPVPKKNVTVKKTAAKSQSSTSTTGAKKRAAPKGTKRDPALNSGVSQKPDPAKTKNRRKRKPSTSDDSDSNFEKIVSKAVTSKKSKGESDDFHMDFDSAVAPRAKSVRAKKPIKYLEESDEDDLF

Row | SMILES | IC50 (AsPC-1 [5]; MTT, 72 hours, n=4 ± SE) | IC50 (Panc-1 [6]; MTT, 72 hours, n=4 ± SE) | % DNA intercalation [7] | IC50 (BxPC-3 [8]; MTT, 72 hours, n=4 ± SE) | IC50 (MIA PaCa2 [9]; MTT, 72 hours, n=4 ± SE) | % Inhibition topoisomeraseII (topoisomerase II) | IC50 (AsPC-1 [5]; Homo sapiens, ASPC1, 72 h) | IC50 (Panc-1 [6]; Homo sapiens, PANC-1, 72 h) | IC50 (BxPC-3 [8]; Homo sapiens, BXPC-3, 72 h) | IC50 (MIA PaCa2 [9]; Homo sapiens, MIA PaCa-2, 72 h) | DNA intercalation (in words) [7] | Cell cycle arrest (AsPC-1 cells; 5 μg/ml, data not shown) | Cell cycle arrest (AsPC-1 cells; 25 μg/ml) | IC50 (Vero) | topoisomerase II inhibition (in words) (topoisomerase II) | inhibition at 25 µg/mL (topoisomerase II) | further results
1 | Nc1ccn([C@@H]2O[C@H](CO)[C@@H](O)C2(F)F)c(=O)n1 [Gemcitabine, gemcitabine] |  |  |  |  |  |  |  |  |  |  |  |  |  |  |  |  | IC50 (MIA PaCa2 [1]): 14.5 µM; IC50 (Panc-1 [2]): 7.2 µM; IC50 (AsPC-1 [3]): > 250 µM; IC50 (BxPC-3 [4]): > 250 µM
2 | CSc1c2ccnc3c2c(n1C)C(=O)C(N)=C3Cl [Isobatzelline D] | 1.48 ± 0.187 µM | 5.72 ± 0.253 µM | 47 ^** % | 1.48 ± 0.18 µM | 2.67 ± 0.295 µM | 26% |  |  |  |  |  | S-phase cell cycle arrest | S phase | 15.7 ± 1.17 µM |  |  | IC50 ([10]; MTT, 72 hours): < 10 µM
3 | O=c1[nH]cc(F)c(=O)[nH]1 [5-Fluorouracil, 5-fluorouracil, reference compound] |  |  |  |  |  |  | > 38.4 µM | 5.73 ± 0.682 µM | 5.56 ± 1.64 µM | 8.31 ± 0.357 µM |  |  |  |  |  |  | 
4 | CSc1c2c3c(n1C)C(=O)C(=O)C(Cl)=C3NCC2 [Batzelline A] |  |  | 18% |  |  |  | > 17.7 µM | > 17.7 µM | > 17.7 µM | > 17.7 µM | no DNA intercalation | S-phase cell cycle arrest | S phase |  |  | 58% | 
5 | CSc1c2c3c(n1C)C(=O)C(N)=C(Cl)C3=NCC2 [Isobatzelline A] | 1.74 ± 0.415 µM | 9.37 ± 0.536 µM | 54 ^** % | 2.39 ± 0.218 µM | 4.34 ± 0.22 µM | 36 ^* % |  |  |  |  | significant intercalation into DNA | S-phase cell cycle arrest | S phase | > 17.7 µM | significantly inhibited topoisomerase II activity |  | IC50 ([10]; MTT, 72 hours): < 10 µM
6 | CSC1=Nc2c(O)c(O)c(Cl)c3c2=C1CCN=3 [Batzelline B] | > 18.6 µM | > 18.6 µM | 21% | > 18.6 µM | > 18.6 µM | 63 ^* % |  |  |  |  |  | did not have an effect | S phase | > 18.6 µM | significantly inhibited topoisomerase II activity |  | 
7 | Cn1cc2c3c1C(=O)C(N)=C(Cl)C3=NCC2 [Isobatzelline C] |  |  | 56 ^** % |  |  |  | 1.72 ± 0.168 µM | 9.98 ± 0.384 µM | 1.31 ± 0.185 µM | 2.34 ± 0.0977 µM |  | S-phase cell cycle arrest | S phase |  |  | 27% | IC50 ([10]; Homo sapiens, 72 h): < 10 µM

Now from value to compound, other results behind:

Row | IC50 (AsPC-1 [5]; MTT, 72 hours, n=4 ± SE) | IC50 (Panc-1 [6]; MTT, 72 hours, n=4 ± SE) | % DNA intercalation [7] | IC50 (BxPC-3 [8]; MTT, 72 hours, n=4 ± SE) | IC50 (MIA PaCa2 [9]; MTT, 72 hours, n=4 ± SE) | % Inhibition topoisomeraseII (topoisomerase II) | IC50 (AsPC-1 [5]; Homo sapiens, ASPC1, 72 h) | IC50 (Panc-1 [6]; Homo sapiens, PANC-1, 72 h) | IC50 (BxPC-3 [8]; Homo sapiens, BXPC-3, 72 h) | IC50 (MIA PaCa2 [9]; Homo sapiens, MIA PaCa-2, 72 h) | DNA intercalation (in words) [7] | SMILES | Cell cycle arrest (AsPC-1 cells; 5 μg/ml, data not shown) | Cell cycle arrest (AsPC-1 cells; 25 μg/ml) | IC50 (Vero) | topoisomerase II inhibition (in words) (topoisomerase II) | inhibition at 25 µg/mL (topoisomerase II) | further results
8 | > 21.5 µM | > 21.5 µM |  | > 21.5 µM | > 21.5 µM | 95 ^* % |  |  |  |  | significant intercalation into DNA | Cn1cc2ccnc3c2c1C(=O)C(N)=C3Cl [Isobatzelline E] | did not have an effect |  | > 21.5 µM | significantly inhibited topoisomerase II activity |  | 
9 |  |  |  |  |  |  | > 19.5 µM | 17.4 ± 0.281 µM | > 19.5 µM | > 19.5 µM | no DNA intercalation | NC1=C(Cl)C(=O)c2c(C(O)CO)c[nH]c2C1=O (centres unmarked) [Secobatzelline B] | did not have an effect | S phase |  | no DNA intercalation or topoisomerase II inhibition | 13% | 
10 |  |  |  |  |  |  | 3.62 ± 0.801 µM | 10.4 ± 1.16 µM | 4.09 ± 0.146 µM | 5.63 ± 0.739 µM | significant intercalation into DNA | N=C1C(Cl)=C(N)C(=O)c2[nH]cc(C(O)CO)c21 (centres unmarked) [Secobatzelline A] | S-phase cell cycle arrest | S phase |  | significantly inhibited topoisomerase II activity | 61% | IC50 ([10]; Homo sapiens, 72 h): < 10 µM
